According to ChEMBL document CHEMBL1138710, “A nonhydrolyzable analogue of phosphotyrosine, and related aryloxymethano- and aryloxyethano-phosphonic acids as motifs for inhibition of phosphatases” (Bioorg Med Chem Lett, 2004):

How the values were obtained:
[1] = molecular target: Alkaline phosphatase (Escherichia coli K-12) (UniProt P00634); test: Inhibition constant for Escherichia coli alkaline phosphatase at pH 9
How it was run: (§1)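 Competitive inhibition kinetics with p-nitrophenyl phosphate as substrate at 25°C, in 100 mM TRIS, 1 mM ZnCl2, 1 mM MgCl2, pH 9.0. Ki (mM) was derived from the competitive inhibition rate equation.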

[2] = molecular target: Secreted effector protein (Yersinia pestis) (UniProt O68720); test: Inhibition constant for YOP protein tyrosine phosphatase at pH 6.6
How it was run: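 Competitive Ki (mM) measured at 25°C against p-nitrophenyl phosphate substrate, in 100 mM succinate, 150 mM NaCl, pH 6.6.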

[3] = Inhibition constant protein phosphatase 2C in presence of [Mn2+] at 5 mM pH 7.5
How it was run: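 Competitive inhibition kinetics with p-nitrophenyl phosphate substrate (Km 1.1 mM under these conditions) at 25°C, in 100 mM TRIS, 5 mM MnCl2, 1 mM DTT, pH 7.5. Ki (mM) was derived from the competitive inhibition rate equation.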

[4] = molecular target: T1, Serine/threonine-protein phosphatase (Enterobacteria phage lambda) (UniProt P03772); test: Inhibition constant for lambda protein phosphatase in presence of [Mn2+] at 5 mM pH 7.3
T1 sequence (whole entry): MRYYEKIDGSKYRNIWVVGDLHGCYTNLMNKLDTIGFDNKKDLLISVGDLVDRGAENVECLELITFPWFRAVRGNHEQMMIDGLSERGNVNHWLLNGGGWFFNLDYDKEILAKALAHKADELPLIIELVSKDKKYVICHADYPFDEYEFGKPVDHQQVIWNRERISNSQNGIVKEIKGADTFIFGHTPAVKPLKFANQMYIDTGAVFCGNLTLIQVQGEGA

Homo sapiens [5] = organism: Homo sapiens; test: Inhibition constant for human placental alkaline phosphatase at pH 9; how it was run: as §1
[6] = Inhibition constant for protein phosphatase 2C in presence of [Mn2+] at 1 mM pH 7.5
How it was run: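 Kinetics at 25°C with p-nitrophenyl phosphate substrate in 100 mM TRIS, 1 mM MnCl₂, 1 mM DTT, pH 7.5. Mn²⁺ was lowered from 5 mM for compounds precipitating at that level. Substrate Km was 1.1 mM and matched within error at both Mn²⁺ levels. Ki (mM) from a competitive inhibition model.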

Homo sapiens [7] = organism: Homo sapiens; test: Inhibition constant for human placental alkaline phosphatase at pH 9; No reduction in rate
[8] = molecular target: Alkaline phosphatase (Escherichia coli K-12) (UniProt P00634); test: Inhibition constant for Escherichia coli alkaline phosphatase at pH 9; No reduction in rate

Sequence of Alkaline phosphatase (Escherichia coli K-12) (P00634 whole entry): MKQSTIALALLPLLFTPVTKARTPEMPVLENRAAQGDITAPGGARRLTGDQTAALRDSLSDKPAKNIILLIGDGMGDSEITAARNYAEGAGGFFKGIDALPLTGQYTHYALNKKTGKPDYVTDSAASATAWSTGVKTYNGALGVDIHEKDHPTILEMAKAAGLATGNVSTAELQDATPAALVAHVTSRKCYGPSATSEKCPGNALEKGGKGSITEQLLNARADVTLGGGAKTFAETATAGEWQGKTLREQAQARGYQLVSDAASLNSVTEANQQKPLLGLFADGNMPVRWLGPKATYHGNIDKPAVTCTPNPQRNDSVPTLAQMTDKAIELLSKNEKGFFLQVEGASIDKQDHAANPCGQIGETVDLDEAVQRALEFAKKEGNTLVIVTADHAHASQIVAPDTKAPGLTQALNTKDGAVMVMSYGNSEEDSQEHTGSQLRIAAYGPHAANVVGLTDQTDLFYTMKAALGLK

O=P(O)(O)COc1ccc2ccccc2c1
Inhibition [1]: 4 mM
Inhibition [2]: 6.3 mM
Inhibition [3]: Precipitation
Inhibition [4]: Precipitation
Inhibition (Homo sapiens [5]): 1.1 mM

O=C(O)c1cccc2cc(OCP(=O)(O)O)ccc12
Inhibition [1]: 4.2 mM
Inhibition [2]: 2.2 mM
Inhibition [3]: 0.06 mM
Inhibition [4]: 0.03 mM
Inhibition (Homo sapiens [5]): 3.4 mM

N[C@@H](Cc1ccc(OCP(=O)(O)O)cc1)C(=O)O
Inhibition [1]: 5 mM
Inhibition [2]: 21 mM
Inhibition [3]: 0.76 mM
Inhibition [4]: 0.02 mM
Inhibition (Homo sapiens [5]): 1.7 mM

O=P(O)(O)CCOc1ccccc1
Inhibition [6]: 0.4 mM
Inhibition [1]: 0.1 mM
Inhibition [2]: 2.17 mM
Inhibition [4]: 0.05 mM
Inhibition (Homo sapiens [5]): 0.11 mM

O=P(O)(O)CSc1ccccc1
Inhibition [6]: 0.17 mM
Inhibition [1]: 0.04 mM
Inhibition [2]: 4.6 mM
Inhibition [4]: 0.33 mM
Inhibition (Homo sapiens [5]): 0.13 mM

O=C(O)Cc1ccc(OCCP(=O)(O)O)cc1
Inhibition [1]: 0.6 mM
Inhibition [2]: 19 mM
Inhibition [3]: 0.23 mM
Inhibition [4]: 0.12 mM
Inhibition (Homo sapiens [5]): 0.14 mM

O=C(O)Cc1ccc(OCP(=O)(O)O)cc1
Inhibition (Homo sapiens [7]): No inhibition
Inhibition [1]: 5.1 mM
Inhibition [2]: 12 mM
Inhibition [3]: 0.13 mM
Inhibition [4]: 0.19 mM

N[C@H](Cc1ccc(OCP(=O)(O)O)cc1)C(=O)O
Inhibition [1]: 4.8 mM
Inhibition [2]: 0.63 mM
Inhibition [3]: 0.34 mM
Inhibition [4]: 0.03 mM
Inhibition (Homo sapiens [5]): 1.85 mM

O=P(O)(O)COc1ccccc1
Inhibition [6]: 0.32 mM
Inhibition [2]: 5 mM
Inhibition [4]: 0.27 mM
Inhibition [8]: No inhibition
Inhibition (Homo sapiens [5]): 0.9 mM

O=P(O)(O)CCSc1ccccc1
Inhibition [6]: 0.3 mM
Inhibition [1]: 0.9 mM
Inhibition [2]: 10 mM
Inhibition [4]: 0.14 mM
Inhibition (Homo sapiens [5]): 0.69 mM
